# In publication PMC6153321 (Pharmacology Research & Perspectives, 2018):
# Bridge positions count the residues as written; N and C are the ends. Square brackets hold non-standard residues; d marks the D form. Ends that are not written are not given here. Peptide text beside a SMILES is read from it. I, II: the chains in the order shown. S5 = C=CCCC[C@](C)(N)C(=O)O
# How the values were obtained:
# RXFP3 [1] = molecular target: T1, RXFP3 (Homo sapiens, UniProt Q9NSD7); assay: CAMYEL BRET inhibition of forskolin-stimulated cAMP, HEK-RXFP3 cells; format: cell-based; details: 45 minutes, mean ± SEM, three independent experiments
# T1 sequence (Q9NSD7 1-469): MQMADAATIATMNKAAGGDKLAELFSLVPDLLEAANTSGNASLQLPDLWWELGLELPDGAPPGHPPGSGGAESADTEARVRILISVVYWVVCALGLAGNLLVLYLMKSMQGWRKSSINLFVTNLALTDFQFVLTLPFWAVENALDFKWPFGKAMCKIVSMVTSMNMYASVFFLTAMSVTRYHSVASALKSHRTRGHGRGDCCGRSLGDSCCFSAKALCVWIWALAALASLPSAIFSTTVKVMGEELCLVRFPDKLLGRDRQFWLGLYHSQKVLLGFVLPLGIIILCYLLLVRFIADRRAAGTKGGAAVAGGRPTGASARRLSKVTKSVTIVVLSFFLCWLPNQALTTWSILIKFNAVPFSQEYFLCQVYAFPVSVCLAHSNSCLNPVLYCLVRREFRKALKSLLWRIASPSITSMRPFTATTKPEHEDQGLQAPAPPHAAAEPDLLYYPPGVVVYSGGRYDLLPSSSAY
# RXFP3 [2] = molecular target: T1, RXFP3; assay: CAMYEL BRET inhibition of forskolin-stimulated cAMP, CHO-RXFP3 cells; format: cell-based; details: agonist 100 nmol L^−1‐10 μmol L^−1, at about 20‐25 minutes
# β‐adrenoceptors [3] = assay: CAMYEL BRET isoprenaline-induced cAMP, HEK293A ΔGαs cells; format: cell-based, human; details: 10 μmol L^−1
# Procedure, shortened: (§1)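 HEK293A parental or Gαs-knockout cells were co-transfected with CAMYEL and RXFP1, then reseeded overnight in phenol-red-free HEPES medium. Isoprenaline (10 μmol L⁻¹) served as a control for endogenous Gαs-coupled β-adrenoceptor signalling. Read-out: vehicle-subtracted, sign-inverted 535/475 nm BRET ratio; three independent experiments.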
# β‐adrenoceptors [4] = assay: CAMYEL BRET isoprenaline-induced cAMP, HEK293A parental cells; format: cell-based, human; details: 10 μmol L^−1
# Procedure, shortened: as §1
# adenylate cyclase [5] = assay: CAMYEL BRET forskolin-induced cAMP, HEK-RXFP2 cells; format: cell-based, human; details: 45 minutes
# Procedure, shortened: (§2)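 HEK cells stably expressing RXFP1 (HEK293T background) or RXFP2 were transiently transfected with CAMYEL, then reseeded next day in phenol-red-free complete medium with 25 mmol L⁻¹ HEPES. At 37°C, cells got coelenterazine h (5 μmol L⁻¹ final) for a 5-min baseline, then vehicle, forskolin or agonist for 45 min. Read-out was vehicle-subtracted citrine/Rluc BRET ratio, sign-inverted. Agonist curves at 5 and 45 min as % of 10 μmol L⁻¹ forskolin maximum; n=3.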
# adenylate cyclase [6] = assay: CAMYEL BRET forskolin-induced cAMP, HEK293A parental cells; format: cell-based, human; details: 45 minutes, three independent experiments
# adenylate cyclase [7] = assay: CAMYEL BRET forskolin-induced cAMP, HEK-RXFP1 cells; format: cell-based, human; details: 45 minutes, three independent experiments
# Procedure, shortened: as §2
# adenylate cyclase [8] = details: cited from earlier work
# adenylate cyclase [9] = assay: CAMYEL BRET forskolin-induced cAMP, THP-1 CAMYEL cells; format: cell-based, human; details: high-CAMYEL THP‐1 cells, three independent experiments
# adenylate cyclase [10] = assay: CAMYEL BRET forskolin-induced cAMP, HEK293A ΔGαs cells; format: cell-based, human
# RXFP2 = RXFP2 (Homo sapiens, UniProt Q8WXD0); assay: CAMYEL BRET real-time cAMP activation, HEK-RXFP2 cells; format: cell-based
# Procedure, shortened: as §2
# GH3B6 cells = details: cited from earlier work
# Chain of RXFP2 (Q8WXD0 whole entry): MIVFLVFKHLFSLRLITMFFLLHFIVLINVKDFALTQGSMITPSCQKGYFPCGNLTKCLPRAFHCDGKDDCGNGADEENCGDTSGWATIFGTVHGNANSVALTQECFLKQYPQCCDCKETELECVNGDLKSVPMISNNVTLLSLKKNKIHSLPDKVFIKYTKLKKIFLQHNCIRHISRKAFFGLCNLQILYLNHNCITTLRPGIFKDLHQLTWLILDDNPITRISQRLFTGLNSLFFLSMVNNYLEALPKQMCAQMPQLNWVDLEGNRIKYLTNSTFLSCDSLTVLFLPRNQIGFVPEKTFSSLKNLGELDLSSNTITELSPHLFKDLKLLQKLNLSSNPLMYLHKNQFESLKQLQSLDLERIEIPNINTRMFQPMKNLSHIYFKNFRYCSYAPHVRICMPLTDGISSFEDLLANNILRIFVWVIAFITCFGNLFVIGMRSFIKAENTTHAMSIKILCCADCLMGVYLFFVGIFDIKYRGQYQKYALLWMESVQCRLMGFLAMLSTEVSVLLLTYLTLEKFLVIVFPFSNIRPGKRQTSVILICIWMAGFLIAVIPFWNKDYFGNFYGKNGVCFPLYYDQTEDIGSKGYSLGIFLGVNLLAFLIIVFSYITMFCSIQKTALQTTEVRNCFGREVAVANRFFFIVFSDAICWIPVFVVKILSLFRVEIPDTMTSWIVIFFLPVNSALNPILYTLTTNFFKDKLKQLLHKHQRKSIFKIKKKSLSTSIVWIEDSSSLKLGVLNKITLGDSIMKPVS
compound,measurement,setting,value
CC[C@H](C)[C@@H]1NC(=O)[C@H](Cc2ccccc2)NC(=O)[C@H](CCC(=O)O)NC(=O)[C@H](CCCNC(=N)N)NC(=O)CNC(=O)[C@@H](NC(=O)[C@H](CC(C)C)NC(=O)[C@H](CCCNC(=N)N)NC(=O)[C@@H](NC(=O)CNC(=O)[C@H](Cc2ccc(O)cc2)NC(=O)[C@@H]2CCCN2C(=O)[C@H](C)NC(=O)[C@H](C)NC(=O)[C@@H](N)CCCNC(=N)N)C(C)C)CSSC[C@H](N)C(=O)N[C@@H](CCCCN)C(=O)N[C@@H](Cc2c[nH]c3ccccc23)C(=O)NCC(=O)N[C@@H](C)C(=O)N[C@@H](CO)C(=O)N[C@@H](CCCCN)C(=O)N[C@@H](CO)C(=O)N[C@@H](CCC(=O)O)C(=O)N[C@@H]([C@@H](C)CC)C(=O)N[C@@H](CO)C(=O)N[C@@H](CO)C(=O)N[C@@H](CC(C)C)C(=O)N[C@H](C(=O)O)CSSC[C@@H](C(=O)NCC(=O)NCC(=O)N[C@@H](CO)C(=O)N[C@@H](CCCNC(=N)N)C(=O)N[C@@H](Cc2c[nH]c3ccccc23)C(=O)O)NC(=O)[C@H]([C@@H](C)O)NC(=O)[C@H](Cc2ccccc2)NC(=O)[C@H]([C@@H](C)CC)NC(=O)[C@H](C(C)C)NC(=O)[C@H](C)NC(=O)[C@H](CCCNC(=N)N)NC1=O [Analogue 2],pEC50,RXFP3 [1],Ambiguous
same,inhibition of forskolin-stimulated cAMP at higher concentrations,RXFP3 [2],Complete or near‐complete inhibition
CC(C)NCC(O)c1ccc(O)c(O)c1 (centres unmarked) [Isoprenaline],cAMP response to isoprenaline,β‐adrenoceptors [3],abolished in the ΔGαs cells
same,cAMP response to isoprenaline,β‐adrenoceptors [4],robust in the parental cells
CC[C@H](C)[C@@H]1NC(=O)[C@H](Cc2ccccc2)NC(=O)[C@@](C)(NC(=O)[C@H](CCCNC(=N)N)NC(=O)CNC(=O)[C@@H](N)CO)CCCC=CCCC[C@@](C)(C(=O)N[C@H](C(=O)N[C@H](C(=O)N[C@@H](Cc2ccccc2)C(=O)N[C@H](C(=O)N[C@@H](CO)C(=O)NCC(=O)NCC(=O)N[C@@H](CO)C(=O)N[C@@H](CCCNC(=N)N)C(=O)N[C@@H](Cc2c[nH]c3ccccc23)C(N)=O)[C@@H](C)O)[C@@H](C)CC)C(C)C)NC(=O)[C@H](CCCNC(=N)N)NC1=O [Peptide 5] (H-SGR[S5]FIR[S5]VIFTSGGSRW-NH2; staple 4-8; N-terminus and C-terminus assumed),inhibition of forskolin-stimulated cAMP at higher concentrations,RXFP3 [2],Complete or near‐complete inhibition
C=C[C@@]1(C)CC(=O)[C@]2(O)[C@@]3(C)[C@@H](O)CCC(C)(C)[C@@H]3[C@H](O)[C@H](OC(C)=O)[C@@]2(C)O1 [forskolin],potency (pEC50) of forskolin,"adenylate cyclase [5]; HEK‐RXFP2, three independent experiments",5.92 ± 0.08
same,forskolin potency in HEK‐RXFP2 relative to HEK‐RXFP1 cells,adenylate cyclase [5]; P < 0.01,nearly ten times lower than that seen in the HEK‐RXFP1 cells
same,potency of forskolin (pEC50),adenylate cyclase [6],5.91 ± 0.04
same,potency (pEC50) of forskolin,adenylate cyclase [7],6.77 ± 0.07
same,affinity for adenylate cyclase in the absence of Gαs,adenylate cyclase [8],lower affinity for adenylate cyclase in the absence of Gαs
same,potency of forskolin (pEC50),adenylate cyclase [9]; 5 minutes,5.29 ± 0.03
same,potency of forskolin (pEC50),adenylate cyclase [9]; 45 minutes,4.93 ± 0.05
same,potency of forskolin (pEC50),"adenylate cyclase [10]; 45 minutes, HEK293A ΔGαs with re‐expression of Gαs, three independent experiments",7.1 ± 1.29
same,forskolin-induced cAMP activity,"adenylate cyclase [10]; HEK293A ΔGαs, without Gαs re-expression",very weak cAMP activity
same,forskolin concentration required to detect a cAMP increase,"adenylate cyclase [10]; HEK293A ΔGαs, increase only transient",> 10 µmol/L
"I: PTPEMREKLCGHHFVRALVRVCGGPRWSTEA / II: AAATNPARYCCLSGCTQQDLLTLCPY (disulfide I:10-II:11, I:22-II:24, II:10-II:15) [INSL3]",potency increase between 5 and 45 minutes,RXFP2; P < 0.01,~10 fold
same,temporal pattern of cAMP activity,RXFP2; sub‐maximal concentrations,"slow, sustained increases"
thyrotropin‐releasing hormone,cAMP activity reported by AC8‐localized sensor,GH3B6 cells,increases in cAMP activity
same,cAMP activity reported by cytosolic or plasma membrane FRET biosensors,GH3B6 cells,not the cytosolic or membrane forms
"vasoactive intestinal peptide: treatment of GH3B6 cells in cited work (ref 49) (HSDAVFTDNYTRLRKQMAVKKYLNSILN; ends and bridges not checked; UniProt P01282 125-152, looked up)",cAMP activity reported by AC8‐localized sensor,GH3B6 cells,not detected by an AC8‐localized sensor
